Laboratory results as given in ChEMBL document CHEMBL1145640 (Bioorg Med Chem Lett, 2008).
Activity calls are given as the source filed them. The rule behind the calls is not given here.

Tests used:
[1] = target: Glutamate receptor ionotropic, NMDA 2B (Rattus norvegicus, UniProt Q00960); experiment: Displacement of [3H]ifenprodil from rat brain membrane NR2B receptor
[2] = target: Glutamate receptor ionotropic, NMDA 2B (Rattus norvegicus) (UniProt Q00960); experiment: Displacement of [3H]ifenprodil from rat brain membrane NR2B receptor relative to ifenprodil
Chain of Glutamate receptor ionotropic, NMDA 2B (Rattus norvegicus) (Q00960 27-1482 limits assumed): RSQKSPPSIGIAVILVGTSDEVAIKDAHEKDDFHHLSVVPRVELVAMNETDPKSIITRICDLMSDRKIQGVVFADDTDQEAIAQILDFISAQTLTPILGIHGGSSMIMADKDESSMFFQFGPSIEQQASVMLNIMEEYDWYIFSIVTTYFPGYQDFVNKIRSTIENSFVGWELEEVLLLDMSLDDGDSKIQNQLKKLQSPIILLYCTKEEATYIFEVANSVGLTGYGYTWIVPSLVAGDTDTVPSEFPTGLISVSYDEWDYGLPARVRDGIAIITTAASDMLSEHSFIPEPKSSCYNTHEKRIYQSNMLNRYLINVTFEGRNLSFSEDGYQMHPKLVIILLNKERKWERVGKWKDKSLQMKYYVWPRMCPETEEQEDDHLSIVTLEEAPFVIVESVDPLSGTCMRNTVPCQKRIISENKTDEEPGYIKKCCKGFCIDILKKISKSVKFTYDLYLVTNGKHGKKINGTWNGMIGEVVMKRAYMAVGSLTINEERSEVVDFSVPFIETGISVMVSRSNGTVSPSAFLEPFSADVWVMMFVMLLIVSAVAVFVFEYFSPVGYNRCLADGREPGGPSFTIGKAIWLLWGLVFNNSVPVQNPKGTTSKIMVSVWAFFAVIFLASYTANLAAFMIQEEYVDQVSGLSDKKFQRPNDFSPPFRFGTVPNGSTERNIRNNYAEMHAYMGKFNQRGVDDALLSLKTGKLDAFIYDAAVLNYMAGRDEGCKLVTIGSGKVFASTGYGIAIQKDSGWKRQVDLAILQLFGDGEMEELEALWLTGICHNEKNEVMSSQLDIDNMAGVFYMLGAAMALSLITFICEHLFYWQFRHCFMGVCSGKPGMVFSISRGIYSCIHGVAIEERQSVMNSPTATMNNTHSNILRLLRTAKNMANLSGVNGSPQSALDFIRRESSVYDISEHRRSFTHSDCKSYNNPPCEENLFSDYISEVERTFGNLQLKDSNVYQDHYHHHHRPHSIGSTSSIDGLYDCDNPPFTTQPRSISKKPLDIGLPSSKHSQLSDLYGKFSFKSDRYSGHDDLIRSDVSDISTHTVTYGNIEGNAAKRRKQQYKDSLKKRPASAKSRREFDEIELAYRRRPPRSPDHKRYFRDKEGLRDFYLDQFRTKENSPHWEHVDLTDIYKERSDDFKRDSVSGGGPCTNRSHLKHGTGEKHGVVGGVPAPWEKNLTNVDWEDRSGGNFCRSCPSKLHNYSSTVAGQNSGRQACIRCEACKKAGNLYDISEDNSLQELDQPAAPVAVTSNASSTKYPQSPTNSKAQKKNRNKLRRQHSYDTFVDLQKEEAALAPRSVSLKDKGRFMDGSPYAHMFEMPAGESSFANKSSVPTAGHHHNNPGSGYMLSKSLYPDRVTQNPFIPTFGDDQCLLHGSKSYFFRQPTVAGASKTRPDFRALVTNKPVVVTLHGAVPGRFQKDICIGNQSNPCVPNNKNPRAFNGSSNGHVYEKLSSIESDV

[3] = target: T1, Glutamate NMDA receptor; GRIN1/GRIN2B (Homo sapiens, UniProt Q05586+Q13224); experiment: Inhibition of N-terminal domain truncated NR1/NR2B receptor expressed in xenopus oocytes assessed as effect on L-glutamate and glycine-induced current response; type: cell-based, Oocyte
[4] = Stability in frogs Ringer buffer by HPLC; type: physicochemical; settings: frog's Ringer buffer
[5] = Stability in frogs Ringer buffer in presence of N-acetyl cysteine methyl ester by HPLC; type: physicochemical; settings: frog's Ringer buffer with N-acetyl cysteine methyl ester
In short: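 Half-life in frog's Ringer buffer, pH 7.4, followed by HPLC peak-area decrease over time in presence of excess N-acetyl cysteine methyl ester; NACME and compound levels varied per run (mM range); reactivity also expressed in relative terms.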

[6] = target: T1, Glutamate NMDA receptor; GRIN1/GRIN2B; experiment: Inhibition of NR1/NR2B receptor expressed in xenopus oocytes assessed as effect on L-glutamate and glycine-induced current response; type: cell-based, Oocyte
In short: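 Two-electrode voltage clamp on Xenopus oocytes expressing wild-type NR1/NR2B receptors. NMDA currents were evoked with saturating L-glutamate plus glycine. The compound was applied during an ongoing NMDA response, and the change in current amplitude it induced was measured.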

[7] = target: T1, Glutamate NMDA receptor; GRIN1/GRIN2B; experiment: Inhibition of NR1/NR2B receptor expressed in xenopus oocytes assessed as effect on L-glutamate and glycine-induced current response relative to ifenprodil; type: cell-based; settings: Oocyte
In short: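 Two-electrode voltage clamp on Xenopus oocytes expressing wild-type NR1/NR2B. Currents evoked by saturating L-glutamate plus glycine, 100 µM each; compound applied during the NMDA response and change in current size measured.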

[8] = target: T2, Glutamate NMDA receptor; GRIN1/GRIN2A (Homo sapiens, UniProt Q05586+Q12879); experiment: Activity at NR1/NR2A receptor expressed in xenopus oocytes assessed as effect on L-glutamate and glycine-induced current response; type: cell-based, Oocyte
[9] = target: T2, Glutamate NMDA receptor; GRIN1/GRIN2A; experiment: Inhibition of NR1/NR2A receptor expressed in xenopus oocytes assessed as effect on L-glutamate and glycine-induced current response; type: cell-based, Oocyte
[10] = target: T2, Glutamate NMDA receptor; GRIN1/GRIN2A; experiment: Activity at NR1/NR2A receptor expressed in xenopus oocytes assessed as Inhibition of L-glutamate and glycine-induced current response at 100 uM; type: cell-based; settings: Oocyte
[11] = target: T1, Glutamate NMDA receptor; GRIN1/GRIN2B; experiment: Inhibition of N-terminal domain truncated NR1/NR2B receptor expressed in xenopus oocytes assessed as effect on L-glutamate and glycine-induced current response upto 100 uM; type: cell-based; settings: Oocyte
[12] = target: T1, Glutamate NMDA receptor; GRIN1/GRIN2B; experiment: Inhibition of NR1/NR2B receptor expressed in xenopus oocytes assessed as effect on L-glutamate and glycine-induced current response at 10 uM; type: cell-based; settings: Oocyte

Chain of Glutamate receptor ionotropic, NMDA 2B (Q00960 whole entry): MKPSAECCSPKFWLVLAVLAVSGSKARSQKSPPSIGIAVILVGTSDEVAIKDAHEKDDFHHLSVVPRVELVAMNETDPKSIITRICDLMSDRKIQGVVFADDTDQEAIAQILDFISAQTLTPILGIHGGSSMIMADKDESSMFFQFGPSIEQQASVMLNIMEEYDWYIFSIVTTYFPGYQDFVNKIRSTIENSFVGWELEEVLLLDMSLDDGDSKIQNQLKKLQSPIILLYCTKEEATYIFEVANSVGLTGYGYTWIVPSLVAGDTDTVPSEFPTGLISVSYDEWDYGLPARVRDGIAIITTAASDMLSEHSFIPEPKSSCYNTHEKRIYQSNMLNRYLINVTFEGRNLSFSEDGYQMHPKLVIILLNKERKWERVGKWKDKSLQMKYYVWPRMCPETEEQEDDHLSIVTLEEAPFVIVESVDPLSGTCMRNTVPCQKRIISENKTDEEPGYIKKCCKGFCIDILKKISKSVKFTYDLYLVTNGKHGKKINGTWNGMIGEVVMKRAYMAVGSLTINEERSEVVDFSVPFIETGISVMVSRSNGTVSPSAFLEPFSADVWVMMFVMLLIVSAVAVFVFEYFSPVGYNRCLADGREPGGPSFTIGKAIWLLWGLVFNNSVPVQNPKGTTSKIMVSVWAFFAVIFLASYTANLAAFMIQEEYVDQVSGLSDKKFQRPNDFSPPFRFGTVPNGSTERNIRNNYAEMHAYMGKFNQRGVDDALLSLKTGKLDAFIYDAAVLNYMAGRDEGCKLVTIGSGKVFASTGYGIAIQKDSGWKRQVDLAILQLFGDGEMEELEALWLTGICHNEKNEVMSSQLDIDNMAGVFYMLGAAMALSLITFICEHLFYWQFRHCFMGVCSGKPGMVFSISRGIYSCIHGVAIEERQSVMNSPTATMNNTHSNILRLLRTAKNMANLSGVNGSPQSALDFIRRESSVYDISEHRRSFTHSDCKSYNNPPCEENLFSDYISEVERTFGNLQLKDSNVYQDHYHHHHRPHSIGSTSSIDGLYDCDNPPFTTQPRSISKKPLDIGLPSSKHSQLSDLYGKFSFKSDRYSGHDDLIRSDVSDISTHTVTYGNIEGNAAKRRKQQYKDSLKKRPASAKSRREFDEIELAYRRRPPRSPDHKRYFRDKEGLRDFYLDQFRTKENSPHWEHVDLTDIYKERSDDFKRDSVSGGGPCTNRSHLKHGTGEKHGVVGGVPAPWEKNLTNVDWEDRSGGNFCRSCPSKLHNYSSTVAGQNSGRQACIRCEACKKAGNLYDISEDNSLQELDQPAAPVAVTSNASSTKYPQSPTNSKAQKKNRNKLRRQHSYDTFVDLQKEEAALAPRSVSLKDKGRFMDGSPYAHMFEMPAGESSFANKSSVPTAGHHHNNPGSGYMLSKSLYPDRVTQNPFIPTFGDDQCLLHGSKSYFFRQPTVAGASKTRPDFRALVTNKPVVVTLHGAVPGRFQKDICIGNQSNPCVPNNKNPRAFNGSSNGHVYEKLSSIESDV

SMILES	Ki [1] [nM]	Ratio [2]	half-life [4] [h]	half-life [5] [h]	further results
O=C(CN1CCC(Cc2ccc([N+](=O)[O-])cc2)CC1)c1ccc(O)cc1	200	18			
CC(C(O)c1ccc(N)cc1)N1CCC(Cc2ccccc2)CC1 (racemic; threo) [listing 1 of 2 here]	300				
CC(C(O)c1ccc(N)cc1)N1CCC(Cc2ccccc2)CC1 (racemic; erythro) [listing 1 of 2 here]		8.8			
O=C(CN1CCC(Cc2ccc(N=C=S)cc2)CC1)c1ccc(O)cc1	245	22	> 24	0.383	IC50 [3]: 570000 nM; IC50 [6]: 16000 nM; Ratio IC50 [7]: 145; EC50 [8]: > 100000 nM; IC50 [9]: 16000 nM
CC(C(=O)c1ccc(NC(=O)CCl)cc1)N1CCC(Cc2ccccc2)CC1 (stereo not given)	493	45	> 24	1.9	IC50 [3]: 230000 nM; IC50 [6]: 14000 nM; Ratio IC50 [7]: 130; EC50 [8]: > 100000 nM; inhibition [10]: 25%
C=C(CN1CCC(Cc2ccccc2)CC1)C(=O)c1ccc([N+](=O)[O-])cc1	248	23	5	1.03	
O=C(CN1CCC(Cc2ccccc2)CC1)c1ccc(O)cc1	141	13			
Oc1ccc(C(O)CN2CCC(Cc3ccccc3)CC2)cc1 (stereo not given)	62	16			
C=C(CN1CCC(Cc2ccccc2)CC1)C(=O)c1ccc(OC)cc1	527	48	5	0.117	Activity [11]: inactive; IC50 [6]: 70000 nM; Ratio IC50 [7]: 640; EC50 [8]: > 100000 nM; inhibition [10]: 11%
CC(C(O)c1ccc(N)cc1)N1CCC(Cc2ccccc2)CC1 (racemic; threo) [listing 2 of 2 here]		27			
CC(C(O)c1ccc(N)cc1)N1CCC(Cc2ccccc2)CC1 (racemic; erythro) [listing 2 of 2 here]	97				
CC(C(=O)c1ccc(N=C=S)cc1)N1CCC(Cc2ccccc2)CC1 (stereo not given)	679	62	20	0.054	inhibition [12]: 8%
CC(C(=O)c1ccc(N)cc1)N1CCC(Cc2ccccc2)CC1 (stereo not given)	58	1			
CC(=O)Nc1ccc(C(=O)C(C)N2CCC(Cc3ccccc3)CC2)cc1 (stereo not given)	107	10			
